Measurements from ChEMBL document CHEMBL4689842, “EUbOPEN Chemogenomics Library wave 1” (2021).

Test system: Fibroblast
Assay: Multiplex assay against human fibroblast
Assay type: toxicity, cell-based
Outline: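 Imaging took place on a CQ1 microscope at 37°C and 5% CO2 once compound had been added to live cells stained at seeding with Hoechst33342, BioTracker Green Microtubule Cytoskeleton Dye, MitoTracker Red and Annexin V Alexa Fluor 680. CellPathfinder machine-learning gating classed cells as Hoechst high-intensity objects or normal cells, classed normal cells as having healthy, pyknosed or fragmented nuclei, and classed pyknosed cells as mitotic or apoptotic. Tubulin, mitochondrial-mass and membrane-permeability phenotypes are per cents of the healthy-nucleus cells.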

[1] = 12 h, 1 µM, compound concentration 1 uM, replicate 1
[2] = 12 h, 1 µM, compound concentration 1 uM, replicate 2
[3] = 12 h, 10 µM, compound concentration 10 uM, replicate 1
[4] = 12 h, 10 µM, compound concentration 10 uM, replicate 2
[5] = 24 h, 1 µM, compound concentration 1 uM, replicate 1
[6] = 24 h, 1 µM, compound concentration 1 uM, replicate 2
[7] = 24 h, 10 µM, compound concentration 10 uM, replicate 1
[8] = 24 h, 10 µM, compound concentration 10 uM, replicate 2
[9] = 48 h, 1 µM, compound concentration 1 uM, replicate 1
[10] = 48 h, 1 µM, compound concentration 1 uM, replicate 2
[11] = 48 h, 10 µM, compound concentration 10 uM, replicate 1
[12] = 48 h, 10 µM, compound concentration 10 uM, replicate 2

SMILES: c1cn2cc(-c3ccc4cn[nH]c4c3)nc(Nc3ccc(N4CCOCC4)cc3)c2n1 [ENTOSPLETINIB]
- Population Apoptotic (%) [1]: 60%
- Population Fragmented Nuclei (%) [1]: 23%
- Population Healthy Nuclei (%) [1]: 36%
- Population Hoechst High Intensity Objects (%) [1]: 14%
- Population Membrane Permeable-Phenotype (%) [1]: 20%
- Population Mitochondria Different-Phenotype (%) [1]: 12%
- Population Mitotic Cells (%) [1]: 39%
- Population Normal (%) [1]: 85%
- Population Pyknosed Nuclei (%) [1]: 40%
- Population Tubulin-Different-Phenotype (%) [1]: 52%
- Total Cell Count [1]: 81
- Population Apoptotic (%) [2]: 40%
- Population Fragmented Nuclei (%) [2]: 16%
- Population Healthy Nuclei (%) [2]: 73%
- Population Hoechst High Intensity Objects (%) [2]: 5%
- Population Membrane Permeable-Phenotype (%) [2]: 10%
- Population Mitochondria Different-Phenotype (%) [2]: 23%
- Population Mitotic Cells (%) [2]: 60%
- Population Normal (%) [2]: 94%
- Population Pyknosed Nuclei (%) [2]: 9%
- Population Tubulin-Different-Phenotype (%) [2]: 25%
- Total Cell Count [2]: 59
- Population Apoptotic (%) [3]: 51%
- Population Fragmented Nuclei (%) [3]: 24%
- Population Healthy Nuclei (%) [3]: 3%
- Population Hoechst High Intensity Objects (%) [3]: 41%
- Population Membrane Permeable-Phenotype (%) [3]: 14%
- Population Mitochondria Different-Phenotype (%) [3]: 4%
- Population Mitotic Cells (%) [3]: 48%
- Population Normal (%) [3]: 58%
- Population Pyknosed Nuclei (%) [3]: 72%
- Population Tubulin-Different-Phenotype (%) [3]: 23%
- Total Cell Count [3]: 1163
- Population Apoptotic (%) [4]: 92%
- Population Fragmented Nuclei (%) [4]: 30%
- Population Healthy Nuclei (%) [4]: 2%
- Population Hoechst High Intensity Objects (%) [4]: 25%
- Population Membrane Permeable-Phenotype (%) [4]: 21%
- Population Mitochondria Different-Phenotype (%) [4]: 82%
- Population Mitotic Cells (%) [4]: 7%
- Population Normal (%) [4]: 74%
- Population Pyknosed Nuclei (%) [4]: 67%
- Population Tubulin-Different-Phenotype (%) [4]: 78%
- Total Cell Count [4]: 56
- Population Apoptotic (%) [5]: 60%
- Population Fragmented Nuclei (%) [5]: 25%
- Population Healthy Nuclei (%) [5]: 57%
- Population Hoechst High Intensity Objects (%) [5]: 11%
- Population Membrane Permeable-Phenotype (%) [5]: 23%
- Population Mitochondria Different-Phenotype (%) [5]: 7%
- Population Mitotic Cells (%) [5]: 40%
- Population Normal (%) [5]: 88%
- Population Pyknosed Nuclei (%) [5]: 16%
- Population Tubulin-Different-Phenotype (%) [5]: 51%
- Total Cell Count [5]: 102
- Population Apoptotic (%) [6]: 14%
- Population Fragmented Nuclei (%) [6]: 14%
- Population Healthy Nuclei (%) [6]: 74%
- Population Hoechst High Intensity Objects (%) [6]: 4%
- Population Membrane Permeable-Phenotype (%) [6]: 17%
- Population Mitochondria Different-Phenotype (%) [6]: 15%
- Population Mitotic Cells (%) [6]: 85%
- Population Normal (%) [6]: 95%
- Population Pyknosed Nuclei (%) [6]: 11%
- Population Tubulin-Different-Phenotype (%) [6]: 21%
- Total Cell Count [6]: 78
- Population Apoptotic (%) [7]: 48%
- Population Fragmented Nuclei (%) [7]: 22%
- Population Healthy Nuclei (%) [7]: 3%
- Population Hoechst High Intensity Objects (%) [7]: 44%
- Population Membrane Permeable-Phenotype (%) [7]: 23%
- Population Mitochondria Different-Phenotype (%) [7]: 4%
- Population Mitotic Cells (%) [7]: 51%
- Population Normal (%) [7]: 55%
- Population Pyknosed Nuclei (%) [7]: 74%
- Population Tubulin-Different-Phenotype (%) [7]: 47%
- Total Cell Count [7]: 1126
- Population Apoptotic (%) [8]: 89%
- Population Fragmented Nuclei (%) [8]: 33%
- Population Healthy Nuclei (%) [8]: 2%
- Population Hoechst High Intensity Objects (%) [8]: 26%
- Population Membrane Permeable-Phenotype (%) [8]: 8%
- Population Mitochondria Different-Phenotype (%) [8]: 36%
- Population Mitotic Cells (%) [8]: 10%
- Population Normal (%) [8]: 73%
- Population Pyknosed Nuclei (%) [8]: 64%
- Population Tubulin-Different-Phenotype (%) [8]: 20%
- Total Cell Count [8]: 65
- Population Apoptotic (%) [9]: 75%
- Population Fragmented Nuclei (%) [9]: 29%
- Population Healthy Nuclei (%) [9]: 65%
- Population Hoechst High Intensity Objects (%) [9]: 15%
- Population Membrane Permeable-Phenotype (%) [9]: 18%
- Population Mitochondria Different-Phenotype (%) [9]: 6%
- Population Mitotic Cells (%) [9]: 25%
- Population Normal (%) [9]: 84%
- Population Pyknosed Nuclei (%) [9]: 4%
- Population Tubulin-Different-Phenotype (%) [9]: 39%
- Total Cell Count [9]: 104
- Population Apoptotic (%) [10]: 33%
- Population Fragmented Nuclei (%) [10]: 28%
- Population Healthy Nuclei (%) [10]: 68%
- Population Hoechst High Intensity Objects (%) [10]: 11%
- Population Membrane Permeable-Phenotype (%) [10]: 9%
- Population Mitochondria Different-Phenotype (%) [10]: 1%
- Population Mitotic Cells (%) [10]: 66%
- Population Normal (%) [10]: 88%
- Population Pyknosed Nuclei (%) [10]: 2%
- Population Tubulin-Different-Phenotype (%) [10]: 50%
- Total Cell Count [10]: 116
- Population Apoptotic (%) [11]: 43%
- Population Fragmented Nuclei (%) [11]: 14%
- Population Healthy Nuclei (%) [11]: 4%
- Population Hoechst High Intensity Objects (%) [11]: 47%
- Population Membrane Permeable-Phenotype (%) [11]: 14%
- Population Mitochondria Different-Phenotype (%) [11]: 0%
- Population Mitotic Cells (%) [11]: 56%
- Population Normal (%) [11]: 52%
- Population Pyknosed Nuclei (%) [11]: 80%
- Population Tubulin-Different-Phenotype (%) [11]: 17%
- Total Cell Count [11]: 1093
- Population Apoptotic (%) [12]: 82%
- Population Fragmented Nuclei (%) [12]: 24%
- Population Healthy Nuclei (%) [12]: 6%
- Population Hoechst High Intensity Objects (%) [12]: 64%
- Population Membrane Permeable-Phenotype (%) [12]: 12%
- Population Mitochondria Different-Phenotype (%) [12]: 12%
- Population Mitotic Cells (%) [12]: 17%
- Population Normal (%) [12]: 35%
- Population Pyknosed Nuclei (%) [12]: 69%
- Population Tubulin-Different-Phenotype (%) [12]: 46%
- Total Cell Count [12]: 1794

SMILES: C=CC(=O)Nc1cc2c(Nc3ccc(F)c(Cl)c3)ncnc2cc1OCCCN1CCOCC1.Cl.Cl [CANERTINIB DIHYDROCHLORIDE]
- Population Apoptotic (%) [1]: 73%
- Population Fragmented Nuclei (%) [1]: 35%
- Population Healthy Nuclei (%) [1]: 53%
- Population Hoechst High Intensity Objects (%) [1]: 29%
- Population Membrane Permeable-Phenotype (%) [1]: 28%
- Population Mitochondria Different-Phenotype (%) [1]: 21%
- Population Mitotic Cells (%) [1]: 26%
- Population Normal (%) [1]: 70%
- Population Pyknosed Nuclei (%) [1]: 10%
- Population Tubulin-Different-Phenotype (%) [1]: 83%
- Total Cell Count [1]: 198
- Population Apoptotic (%) [2]: 100%
- Population Fragmented Nuclei (%) [2]: 58%
- Population Healthy Nuclei (%) [2]: 35%
- Population Hoechst High Intensity Objects (%) [2]: 39%
- Population Membrane Permeable-Phenotype (%) [2]: 20%
- Population Mitochondria Different-Phenotype (%) [2]: 66%
- Population Mitotic Cells (%) [2]: 0%
- Population Normal (%) [2]: 60%
- Population Pyknosed Nuclei (%) [2]: 5%
- Population Tubulin-Different-Phenotype (%) [2]: 91%
- Total Cell Count [2]: 110
- Population Apoptotic (%) [3]: 56%
- Population Fragmented Nuclei (%) [3]: 35%
- Population Healthy Nuclei (%) [3]: 45%
- Population Hoechst High Intensity Objects (%) [3]: 13%
- Population Mitotic Cells (%) [3]: 43%
- Population Normal (%) [3]: 86%
- Population Pyknosed Nuclei (%) [3]: 18%
- Population Tubulin-Different-Phenotype (%) [3]: 20%
- Total Cell Count [3]: 227
- Population Apoptotic (%) [4]: 57%
- Population Fragmented Nuclei (%) [4]: 60%
- Population Healthy Nuclei (%) [4]: 31%
- Population Hoechst High Intensity Objects (%) [4]: 43%
- Population Membrane Permeable-Phenotype (%) [4]: 10%
- Population Mitochondria Different-Phenotype (%) [4]: 10%
- Population Mitotic Cells (%) [4]: 42%
- Population Normal (%) [4]: 56%
- Population Pyknosed Nuclei (%) [4]: 7%
- Population Tubulin-Different-Phenotype (%) [4]: 27%
- Total Cell Count [4]: 160
- Population Apoptotic (%) [5]: 71%
- Population Fragmented Nuclei (%) [5]: 26%
- Population Healthy Nuclei (%) [5]: 38%
- Population Hoechst High Intensity Objects (%) [5]: 41%
- Population Membrane Permeable-Phenotype (%) [5]: 19%
- Population Mitochondria Different-Phenotype (%) [5]: 51%
- Population Mitotic Cells (%) [5]: 28%
- Population Normal (%) [5]: 58%
- Population Pyknosed Nuclei (%) [5]: 35%
- Population Tubulin-Different-Phenotype (%) [5]: 64%
- Total Cell Count [5]: 137
- Population Apoptotic (%) [6]: 100%
- Population Fragmented Nuclei (%) [6]: 59%
- Population Healthy Nuclei (%) [6]: 26%
- Population Hoechst High Intensity Objects (%) [6]: 39%
- Population Membrane Permeable-Phenotype (%) [6]: 23%
- Population Mitochondria Different-Phenotype (%) [6]: 76%
- Population Mitotic Cells (%) [6]: 0%
- Population Normal (%) [6]: 60%
- Population Pyknosed Nuclei (%) [6]: 14%
- Population Tubulin-Different-Phenotype (%) [6]: 61%
- Total Cell Count [6]: 81
- Population Apoptotic (%) [7]: 79%
- Population Fragmented Nuclei (%) [7]: 36%
- Population Healthy Nuclei (%) [7]: 50%
- Population Hoechst High Intensity Objects (%) [7]: 12%
- Population Membrane Permeable-Phenotype (%) [7]: 1%
- Population Mitochondria Different-Phenotype (%) [7]: 10%
- Population Mitotic Cells (%) [7]: 20%
- Population Normal (%) [7]: 87%
- Population Pyknosed Nuclei (%) [7]: 12%
- Population Tubulin-Different-Phenotype (%) [7]: 11%
- Total Cell Count [7]: 220
- Population Apoptotic (%) [8]: 50%
- Population Fragmented Nuclei (%) [8]: 73%
- Population Healthy Nuclei (%) [8]: 20%
- Population Hoechst High Intensity Objects (%) [8]: 44%
- Population Membrane Permeable-Phenotype (%) [8]: 5%
- Population Mitochondria Different-Phenotype (%) [8]: 16%
- Population Mitotic Cells (%) [8]: 50%
- Population Normal (%) [8]: 55%
- Population Pyknosed Nuclei (%) [8]: 6%
- Population Tubulin-Different-Phenotype (%) [8]: 33%
- Total Cell Count [8]: 159
